# Experimental data taken from ChEMBL document CHEMBL4823327, “New Selective Inhibitors of ERG Positive Prostate Cancer: ERGi-USU-6 Salt Derivatives” (ACS Med Chem Lett, 2021).
# Active and inactive are the calls of the source. No cut-off for these calls is given here.
# How the values were obtained:
# [1] = Toxicity in athymic nude mouse assessed as tissue and vasculature damage at 200 mg/kg, ip administered twice a week for 4 weeks; format: organism-based; settings: in vivo, 672 h
# Procedure, shortened: (§1)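 Athymic nude mice were split into five dose groups of 5 animals each: vehicle (90% PEG + 10% DMSO), 50, 100, 150 or 200 mg/kg in the same vehicle, given by injection. Survival and body weight were monitored through the study, with gross examination of major organs and the injection site. MTD was taken as the highest dose at which all animals survived.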
# [2] = Toxicity in athymic nude mouse assessed as health deterioration at 100 mg/kg, ip administered twice a week for 4 weeks; format: organism-based; settings: in vivo, 672 h; procedure, shortened: as §1
# [3] = Toxicity in athymic nude mouse assessed as localized inflammation at 200 mg/kg, ip administered twice a week for 4 weeks; format: organism-based; settings: in vivo, 672 h; procedure, shortened: as §1
# [4] = Toxicity in ip dose athymic nude mouse assessed as maximum tolerated dose administered twice a week for 4 weeks; format: organism-based; settings: in vivo; procedure, shortened: as §1
# [5] = Toxicity in athymic nude mouse assessed as body weight loss at 200 mg/kg, ip administered twice a week for 4 weeks; format: organism-based; settings: in vivo, 672 h; procedure, shortened: as §1
# [6] = biological target: Serine/threonine-protein kinase RIO2 (Homo sapiens) (UniProt Q9BVS4); test: Inhibition of RIOK2 in HUVEC at 0.05 to 0.25 uM; settings: dose 0.05-0.25 µM
# Procedure, shortened: (§2)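 HUVEC (ERG-positive normal primary endothelial cells) were treated at the same doses as VCaP cells, over a 0–0.25 μmol/L range. Read-outs were cell growth and endogenous ERG and RIOK2 protein levels.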
# [7] = system: HUVEC; test: Cytotoxicity against HUVEC assessed as inhibition of cell growth at 0.05 to 0.25 uM; format: cell-based; settings: human, dose 0.05-0.25 µM; procedure, shortened: as §2
# [8] = system: VCaP; test: Cytotoxicity against human VCaP cells assessed as inhibition of cell growth after 120 hrs by Cell Glow […] assay; format: functional, cell-based
# Chain of Serine/threonine-protein kinase RIO2 (Homo sapiens) (Q9BVS4 whole entry, looked up): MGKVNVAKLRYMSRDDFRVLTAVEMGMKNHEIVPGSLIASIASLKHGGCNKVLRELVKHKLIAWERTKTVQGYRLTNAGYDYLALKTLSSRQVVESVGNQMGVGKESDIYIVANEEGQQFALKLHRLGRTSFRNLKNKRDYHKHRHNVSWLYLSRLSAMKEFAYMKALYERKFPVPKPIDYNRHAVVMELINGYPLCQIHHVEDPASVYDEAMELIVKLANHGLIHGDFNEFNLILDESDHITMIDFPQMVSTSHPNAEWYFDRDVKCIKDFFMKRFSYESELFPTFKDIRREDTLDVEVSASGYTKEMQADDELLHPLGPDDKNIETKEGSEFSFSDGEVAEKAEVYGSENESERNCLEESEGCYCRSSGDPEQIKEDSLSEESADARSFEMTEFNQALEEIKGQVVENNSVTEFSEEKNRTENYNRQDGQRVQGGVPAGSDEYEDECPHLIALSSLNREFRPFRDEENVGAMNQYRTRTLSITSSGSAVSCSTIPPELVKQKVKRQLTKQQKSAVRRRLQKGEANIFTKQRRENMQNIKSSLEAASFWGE
Structure (SMILES),MTD at 672 h [4] [mg/kg],IC50 ([8]; vcap) [nM],"IC50 ([8]; Homo sapiens, VCaP, 120 h) [nM]",also measured
CN(C)c1ccc(/N=N/c2ccccn2)c(O)c1 [listing 1 of 3 here],100,,,Activity [1]: Toxic; Activity [2]: Non-Toxic; Activity [3]: Toxic; Activity [5]: Toxic
CN(C)c1ccc(/N=N/c2ccccn2)c(O)c1 [listing 2 of 3 here],,,,inhibition [6]: inactive
CN(C)c1ccc(/N=N/c2ccccn2)c(O)c1.CS(=O)(=O)O,,89,,Activity [7]: Non-Toxic
CN(C)c1ccc(/N=N/c2ccccn2)c(O)c1 [listing 3 of 3 here],,> 500,,
CC(=O)C(=O)O.CN(C)c1ccc(/N=N/c2ccccn2)c(O)c1,,,> 500,
Oc1ccc2ccccc2c1/N=N/c1nccs1,150,,170,
